Test results taken from ChEMBL document CHEMBL4007381, “Synthesis, X-ray crystal structure and anti-tumor activity of calix[n]arene polyhydroxyamine derivatives” (Eur J Med Chem, 2016).
Active and inactive are the calls of the source. The calls are words filed in the database; no cut-off is given here.

Legend:
HeLa [1] = assay: Cytotoxicity against human HeLa cells assessed as reduction in cell viability at 10 uM measured after 72 hrs by SRB assay relative to control; assay type: functional; settings: read-out: GI
Summary of the method: (§1)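 Adherent cells were seeded at 1-5 × 10⁴/well and grown 24 h at 37 °C in 5% CO₂. They were treated at a single 10 µM concentration for 72 h in triplicate wells. Read-out was SRB staining after TCA fixation, with dye dissolved in Tris base and OD read at 565 nm. Viability was expressed relative to control.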

MDA-MB-231 [2] = assay: Cytotoxicity against human MDA-MB-231 cells assessed as reduction in cell viability at 10 uM measured after 72 hrs by SRB assay relative to control; assay type: functional; settings: MDA-MB-231, 72 h, read-out: GI; summary of the method: as §1
SK-OV-3 [3] = assay: Cytotoxicity against human SKOV3 cells assessed as reduction in cell viability at 10 uM measured after 72 hrs by SRB assay relative to control; assay type: functional; settings: SK-OV-3, 72 h, read-out: GI; summary of the method: as §1
A549 [4] = assay: Cytotoxicity against human A549 cells assessed as reduction in cell viability at 10 uM measured after 72 hrs by SRB assay relative to control; assay type: functional; settings: A549, 72 h, read-out: GI; summary of the method: as §1
Raji [5] = assay: Cytotoxicity against human Raji cells assessed as reduction in cell viability at 10 uM measured after 72 hrs by MTT assay relative to control; assay type: functional; settings: read-out: GI
Summary of the method: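 Raji suspension cells were seeded at 1-5 × 10⁴/well and grown 24 h. They were treated at 10 µM for 72 h in triplicate wells. Read-out was MTT for 4 h, then solubilization in HCl/isopropanol/SDS overnight and OD at 550 nm, relative to control.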

SW1990 [6] = assay: Cytotoxicity against human SW1990 cells assessed as reduction in cell viability at 10 uM measured after 72 hrs by SRB assay relative to control; assay type: functional; settings: SW1990, 72 h, read-out: GI; summary of the method: as §1
SK-OV-3 [7] = assay: Cell cycle arrest in human SKOV3 cells assessed as decrease in accumulation at G2/M phase at 10 uM measured after 48 hrs by propidium iodide staining-based FACS analysis; assay type: functional
MDA-MB-231 [8] = assay: Cytotoxicity against human MDA-MB-231 cells assessed as reduction in cell viability measured after 72 hrs by SRB assay; assay type: functional, cell-based; settings: MDA-MB-231, 72 h
Summary of the method: (§2)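 Adherent cells in log phase were seeded at 1-5 × 10⁴/well and grown 24 h at 37 °C in 5% CO₂. They were exposed to 10 concentrations for 72 h, three wells each, then fixed with TCA and stained with SRB. Bound dye was dissolved in Tris base and read at OD 565 nm. Survival was expressed relative to vehicle (100%). Means came from ≥3 independent experiments, and apparent IC50 was read from the dose-response curves.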

SK-OV-3 [9] = assay: Cell cycle arrest in human SKOV3 cells assessed as decrease in accumulation at S phase at 10 uM measured after 48 hrs by propidium iodide staining-based FACS analysis; assay type: functional
SK-OV-3 [10] = assay: Cytotoxicity against human SKOV3 cells assessed as reduction in cell viability measured after 72 hrs by SRB assay; assay type: functional, cell-based; settings: SK-OV-3, 72 h; summary of the method: as §2
SK-OV-3 [11] = assay: Cell cycle arrest in human SKOV3 cells assessed as accumulation at G0/G1 phase at 10 uM measured after 48 hrs by propidium iodide staining-based FACS analysis; assay type: functional
HeLa [12] = assay: Cytotoxicity against human HeLa cells assessed as reduction in cell viability measured after 72 hrs by SRB assay; assay type: functional, cell-based; summary of the method: as §2
SK-OV-3 [13] = assay: Cell cycle arrest in human SKOV3 cells assessed as accumulation at S phase at 3 uM measured after 48 hrs by propidium iodide staining-based FACS analysis(reference value: 37.31 +/- 3.48%); assay type: functional
SW1990 [14] = assay: Cytotoxicity against human SW1990 cells assessed as reduction in cell viability measured after 72 hrs by SRB assay; assay type: functional, cell-based; settings: SW1990, 72 h; summary of the method: as §2
SK-OV-3 [15] = assay: Cell cycle arrest in human SKOV3 cells assessed as accumulation at G0/G1 phase at 3 uM measured after 48 hrs by propidium iodide staining-based FACS analysis (reference value: 49.47 +/- 1.91%); assay type: functional
SK-OV-3 [16] = assay: Induction of apoptosis in human SKOV3 cells assessed as downregulation of Bcl2 expression at 3 uM measured after 24 to 48 hrs by Hoechst-33342 staining-based immunofluorescent analysis relative to DMSO-control; assay type: functional, cell-based
Summary of the method: (§3)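 SKOV3 cells in 24-well plates were given 3 µM compound or DMSO. They were fixed with 4% paraformaldehyde for 20 min, permeabilized with 0.3% Triton X-100 for 10 min and blocked with sheep serum. Primary antibody (caspase-3, p53, Bcl-2 or Bax) was applied overnight at 4 °C, then fluorescein-conjugated secondary for 1 h and Hoechst 33342 for 15 min. Slides were imaged by fluorescence microscopy.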

SK-OV-3 [17] = assay: Induction of apoptosis in human SKOV3 cells assessed as effect on Bax expression at 3 uM measured after 24 to 48 hrs by Hoechst-33342 staining-based immunofluorescent analysis relative to DMSO-control; assay type: functional, cell-based; summary of the method: as §3
SK-OV-3 [18] = assay: Induction of apoptosis in human SKOV3 cells assessed as upregulation of caspase3 expression at 3 uM measured after 24 to 48 hrs by Hoechst-33342 staining-based immunofluorescent analysis relative to DMSO-control; assay type: functional, cell-based; summary of the method: as §3
SK-OV-3 [19] = assay: Cell cycle arrest in human SKOV3 cells assessed as decrease in accumulation at G2/M phase at 3 uM measured after 48 hrs by propidium iodide staining-based FACS analysis; assay type: functional
A549 [20] = assay: Cytotoxicity against human A549 cells assessed as reduction in cell viability measured after 72 hrs by SRB assay; assay type: functional, cell-based; settings: A549, 72 h; summary of the method: as §2
Raji [21] = assay: Cytotoxicity against human Raji cells assessed as reduction in cell viability measured after 72 hrs by MTT assay; assay type: functional, cell-based
Summary of the method: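 Raji suspension cells (RPMI 1640, 10% FBS) were seeded at 1-5 × 10⁴/well and grown 24 h at 37 °C in 5% CO₂. They were exposed to 10 concentrations for 72 h in triplicate wells. MTT was added for 4 h, then HCl/isopropanol/SDS was added overnight, and OD was read at 550 nm. Data are means of ≥3 independent experiments, relative to vehicle, with apparent IC50 taken from the dose-response curves.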

SK-OV-3 [22] = assay: Induction of apoptosis in human SKOV3 cells assessed as upregulation of p53 expression at 3 uM measured after 24 to 48 hrs by Hoechst-33342 staining-based immunofluorescent analysis relative to DMSO-control; assay type: functional, cell-based; summary of the method: as §3

| SMILES | inhibition of growth at 10 µM (HeLa [1]) | inhibition of growth at 10 µM (MDA-MB-231 [2]) | inhibition of growth at 10 µM (SK-OV-3 [3]) | inhibition of growth at 10 µM (A549 [4]) | inhibition of growth at 10 µM (Raji [5]) | inhibition of growth at 10 µM (SW1990 [6]) | further results |
| --- | --- | --- | --- | --- | --- | --- | --- |
| O=C(COc1c2cccc1Cc1cccc(c1O)Cc1cccc(c1OCC(=O)N(CCO)CCO)Cc1cccc(c1O)C2)N(CCO)CCO | 38% | 22% | 34% | 7% | 34% | 4% |  |
| O=C(COc1c2cccc1Cc1cccc(c1OCC(=O)N(CCO)CCO)Cc1cccc(c1OCC(=O)N(CCO)CCO)Cc1cccc(c1OCC(=O)N(CCO)CCO)Cc1cccc(c1OCC(=O)N(CCO)CCO)Cc1cccc(c1OCC(=O)N(CCO)CCO)Cc1cccc(c1OCC(=O)N(CCO)CCO)Cc1cccc(c1OCC(=O)N(CCO)CCO)C2)N(CCO)CCO | 18% | 13% | 25% | 6% | 11% | 2% |  |
| O=C(COc1c2cccc1Cc1cccc(c1OCC(=O)NCCO)Cc1cccc(c1OCC(=O)NCCO)Cc1cccc(c1OCC(=O)NCCO)Cc1cccc(c1OCC(=O)NCCO)Cc1cccc(c1OCC(=O)NCCO)Cc1cccc(c1OCC(=O)NCCO)Cc1cccc(c1OCC(=O)NCCO)C2)NCCO | 32% | 27% | 1% | 2% | 7% | 4% |  |
| O=C(COc1c2cccc1Cc1cccc(c1O)Cc1cccc(c1OCC(=O)NCCO)Cc1cccc(c1O)C2)NCCO | 46% | 57% | 86% | 13% | 29% | 10% | Activity (SK-OV-3 [7]): Active; IC50 (MDA-MB-231 [8]): 1.6 µM; Activity (SK-OV-3 [9]): Active; IC50 (SK-OV-3 [10]): 2.3 µM; Activity (SK-OV-3 [11]): Active |
| CC(C)(C)c1cc2c(OCC(=O)NCCO)c(c1)Cc1cc(C(C)(C)C)cc(c1OCC(=O)NCCO)Cc1cc(C(C)(C)C)cc(c1OCC(=O)NCCO)Cc1cc(C(C)(C)C)cc(c1OCC(=O)NCCO)Cc1cc(C(C)(C)C)cc(c1OCC(=O)NCCO)Cc1cc(C(C)(C)C)cc(c1OCC(=O)NCCO)C2 | 40% | 12% | 24% | 7% | 38% | 4% |  |
| CC(C)(C)c1cc2c(O)c(c1)Cc1cc(C(C)(C)C)cc(c1OCC(=O)NCCO)Cc1cc(C(C)(C)C)cc(c1O)Cc1cc(C(C)(C)C)cc(c1OCC(=O)NCCO)C2 | 100% | 99% | 97% | 89% | 100% | 95% | IC50 (HeLa [12]): 2.7 µM; Activity (SK-OV-3 [13]): 24.19%; IC50 (MDA-MB-231 [8]): 5.3 µM; IC50 (SK-OV-3 [10]): 2.8 µM; IC50 (SW1990 [14]): 4.3 µM; Activity (SK-OV-3 [15]): 64.25%; Activity (SK-OV-3 [16]): Active; Activity (SK-OV-3 [17]): inactive; Activity (SK-OV-3 [18]): Active; Activity (SK-OV-3 [19]): Active; IC50 (A549 [20]): 4 µM; IC50 (Raji [21]): 5 µM; Activity (SK-OV-3 [22]): Active |
| O=C(COc1c2cccc1Cc1cccc(c1OCC(=O)NCCO)Cc1cccc(c1OCC(=O)NCCO)Cc1cccc(c1OCC(=O)NCCO)Cc1cccc(c1OCC(=O)NCCO)Cc1cccc(c1OCC(=O)NCCO)C2)NCCO | 6% | 4% | 10% | 7% | 18% | 3% |  |
| CC(C)(C)c1cc2c(OCC(=O)N(CCO)CCO)c(c1)Cc1cc(C(C)(C)C)cc(c1OCC(=O)N(CCO)CCO)Cc1cc(C(C)(C)C)cc(c1OCC(=O)N(CCO)CCO)Cc1cc(C(C)(C)C)cc(c1OCC(=O)N(CCO)CCO)Cc1cc(C(C)(C)C)cc(c1OCC(=O)N(CCO)CCO)Cc1cc(C(C)(C)C)cc(c1OCC(=O)N(CCO)CCO)C2 | 0% | 0% | 26% | 0% | 14% | 26% |  |
| CC(C)(C)c1cc2c(OCC(=O)N(CCO)CCO)c(c1)Cc1cc(C(C)(C)C)cc(c1OCC(=O)N(CCO)CCO)Cc1cc(C(C)(C)C)cc(c1OCC(=O)N(CCO)CCO)Cc1cc(C(C)(C)C)cc(c1OCC(=O)N(CCO)CCO)Cc1cc(C(C)(C)C)cc(c1OCC(=O)N(CCO)CCO)Cc1cc(C(C)(C)C)cc(c1OCC(=O)N(CCO)CCO)Cc1cc(C(C)(C)C)cc(c1OCC(=O)N(CCO)CCO)Cc1cc(C(C)(C)C)cc(c1OCC(=O)N(CCO)CCO)C2 | 10% | 11% | 25% | 0% | 11% | 5% |  |
| CC(C)(C)c1cc2c(O)c(c1)Cc1cc(C(C)(C)C)cc(c1OCC(=O)N(CCO)CCO)Cc1cc(C(C)(C)C)cc(c1O)Cc1cc(C(C)(C)C)cc(c1OCC(=O)N(CCO)CCO)C2 | 95% | 95% | 42% | 16% | 77% | 59% | IC50 (HeLa [12]): 8.1 µM; IC50 (MDA-MB-231 [8]): 5.2 µM; IC50 (SW1990 [14]): 11.3 µM; IC50 (Raji [21]): 11.2 µM |
| O=C(COc1c2cccc1Cc1cccc(c1OCC(=O)N(CCO)CCO)Cc1cccc(c1OCC(=O)N(CCO)CCO)Cc1cccc(c1OCC(=O)N(CCO)CCO)Cc1cccc(c1OCC(=O)N(CCO)CCO)Cc1cccc(c1OCC(=O)N(CCO)CCO)C2)N(CCO)CCO | 9% | 22% | 19% | 5% | 6% | 0% |  |
| CC(C)(C)c1cc2c(OCC(=O)NCCO)c(c1)Cc1cc(C(C)(C)C)cc(c1OCC(=O)NCCO)Cc1cc(C(C)(C)C)cc(c1OCC(=O)NCCO)Cc1cc(C(C)(C)C)cc(c1OCC(=O)NCCO)Cc1cc(C(C)(C)C)cc(c1OCC(=O)NCCO)Cc1cc(C(C)(C)C)cc(c1OCC(=O)NCCO)Cc1cc(C(C)(C)C)cc(c1OCC(=O)NCCO)Cc1cc(C(C)(C)C)cc(c1OCC(=O)NCCO)C2 | 23% | 12% | 26% | 8% | 24% | 5% |  |
